From publication PMC6105387 (Journal of clinical pharmacology, 2018)

Tests used:
[1] = metabolites excreted through the biliary route; cited from earlier work
[2] = Population pharmacokinetic model; format: in vivo, human
How it was run: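 Whole blood sampled 0–12 h post-dose and assayed by chemiluminescent microparticle immunoassay. Compartment models with first-order absorption; between-subject variability exponential, log-normal; categorical covariates as fractional change. Precision from 1000 bootstrap replicates (median, 95% percentile).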

C=CC[C@@H]1/C=C(\C)C[C@H](C)C[C@H](OC)[C@H]2O[C@@](O)(C(=O)C(=O)N3CCCC[C@H]3C(=O)O[C@H](/C(C)=C/[C@@H]3CC[C@@H](O)[C@H](OC)C3)[C@H](C)[C@@H](O)CC1=O)[C@H](C)C[C@@H]2OC [tacrolimus, Tacrolimus]
parent drug remaining unchanged [1]: less than 1%
magnitude of BSV on CL/F ([2]; after inclusion of covariates): 37%
magnitude of BSV on V/F ([2]; after inclusion of covariates): 76.7%
Individual base model estimated apparent clearance CL/F, mean ([2]; extensive metabolizers (CEMCYP3A5)): 45.0 L/h
Individual base model estimated apparent clearance CL/F, mean ([2]; intermediate metabolizers (CIMCYP3A5)): 29.5 L/h
Individual base model estimated apparent clearance CL/F, mean ([2]; poor metabolizers (CPMCYP3A5)): 19.8 L/h
magnitude of BSV on CL/F ([2]; before inclusion of covariates): 46.6%
magnitude of BSV on V/F ([2]; before inclusion of covariates): 83.2%
increase in CL/F compared to cPMCYP3A5 ([2]; cEMCYP3A5): ~2 fold
Typical value of CL/F ([2]; cEMCYP3A5, final model): 44.3 L.hr^1
increase in CL/F compared to cPMCYP3A5 ([2]; cIMCYP3A5): ~1.5 fold
Typical value of CL/F ([2]; cIMCYP3A5, final model): 28.6 L.hr^1
Typical value of CL/F ([2]; cPMCYP3A5, final model): 19.7 L.hr^1
BSV CL/F - η1, between-subject variability, estimate ([2]; final model): 37.0 CV%
BSV CLp/F - η3, between-subject variability, estimate ([2]; final model): 48.6 CV%
BSV V/F - η2, between-subject variability, estimate ([2]; final model): 76.7 CV%
BSV ka - η4, between-subject variability, estimate ([2]; final model): 69.4 CV%
Lag time - θlag, estimate ([2]; final model): 0.828 h
Residual variability, proportional error - ε1, estimate ([2]; final model): 9.00
ka - θka, absorption rate, estimate ([2]; final model): 4.21 h⁻¹
Vd/F ([2]; human, whole blood, oral): 234 L
clearance ([2]; human, whole blood, oral, 2.5 mg): 328 mL/min
clearance ([2]; human, whole blood, oral, 3.9 mg): 477 mL/min
clearance ([2]; human, whole blood, oral, 5.7 mg): 738 mL/min
BSV V/F - η2, bootstrap median ([2]; nonparametric bootstrap n=1000): 76.0 CV%
BSV ka - η4, bootstrap median ([2]; nonparametric bootstrap n=1000): 68.6 CV%
Lag time - θlag, bootstrap median ([2]; nonparametric bootstrap n=1000): 0.830 h
Residual variability, proportional error - ε1, bootstrap median ([2]; nonparametric bootstrap n=1000): 8.90
V/F - θV/F, bootstrap median ([2]; nonparametric bootstrap n=1000): 231 L
Vp/F - θVp/F, bootstrap median ([2]; nonparametric bootstrap n=1000): 404 L
ka - θka, bootstrap median ([2]; nonparametric bootstrap n=1000): 4.14 h⁻¹
CL/F - θCL/F, bootstrap median ([2]; nonparametric bootstrap n=1000, poor metabolizers): 19.6 L/h
